According to ChEMBL document CHEMBL4706622, “Comparative study between the anti-P. falciparum activity of triazolopyrimidine, pyrazolopyrimidine and quinoline derivatives and the identification of new PfDHODH inhibitors” (Eur J Med Chem, 2021):

Experiments:
[1] = Inhibition of Plasmodium falciparum DHODH (159- 569 aa) expressed in Escherichia coli BL21(DE3) cells assessed as 2,6-dichloroindophenol reduction by colorimetric method
In short: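 Second-stage PfDHODH IC50 determination from concentration–response curves, run only on compounds giving ≥80% inhibition at 50 µM in the single-point screen. PfDHODH final concentration was 50 nM. IC50 was not assigned where substrate consumption could not be measured at some concentrations on the curve.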

[2] = system: Plasmodium falciparum; assay: Antimalarial activity against CQ-sensitive Plasmodium falciparum 3D7 infected in erythrocytes by SYBR Green dye based fluorescence assay; type: functional, organism-based
[3] = system: HepG2; assay: Cytotoxicity against human HepG2 cells assessed as cell viability after 72 hrs by MTT assay; type: cell-based; conditions: HepG2, 72 h
[4] = Selectivity index, ratio of IC50 for cytotoxicity against human HepG2 cells to IC50 for antimalarial activity against Plasmodium falciparum 3D7; type: toxicity, cell-based; conditions: read-out: Ratio IC50
[5] = molecular target: Dihydroorotate dehydrogenase (quinone), mitochondrial (Homo sapiens) (UniProt Q02127); assay: Inhibition of human DHODH assessed as 2,6-dichloroindophenol reduction at 50 uM by colorimetric method
In short: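 First-stage HsDHODH screen at a single compound concentration of 50 µM, reported as % inhibition. It was run in parallel with the PfDHODH screen.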

[6] = system: Plasmodium falciparum; assay: Inhibition of Plasmodium falciparum DHODH (159- 569 aa) expressed in Escherichia coli BL21(DE3) cells assessed as 2,6-dichloroindophenol reduction at 50 uM by colorimetric method
In short: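 First-stage PfDHODH screen at a single compound concentration of 50 µM, reported as % inhibition. Compounds giving ≥80% inhibition went on to IC50 determination. The PfDHODH final concentration in the inhibition assay was 50 nM.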

Chain of Dihydroorotate dehydrogenase (quinone), mitochondrial (Homo sapiens) (Q02127 whole entry): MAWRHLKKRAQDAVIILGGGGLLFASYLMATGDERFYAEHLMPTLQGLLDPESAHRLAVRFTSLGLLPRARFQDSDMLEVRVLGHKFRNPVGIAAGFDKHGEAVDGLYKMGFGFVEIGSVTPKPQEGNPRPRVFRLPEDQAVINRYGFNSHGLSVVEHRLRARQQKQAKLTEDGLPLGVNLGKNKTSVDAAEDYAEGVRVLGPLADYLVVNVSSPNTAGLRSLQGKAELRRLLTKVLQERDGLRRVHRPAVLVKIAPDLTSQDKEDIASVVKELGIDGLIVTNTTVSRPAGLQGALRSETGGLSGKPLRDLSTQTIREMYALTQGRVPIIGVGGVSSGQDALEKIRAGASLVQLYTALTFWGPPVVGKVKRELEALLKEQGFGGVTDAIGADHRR

SMILES | IC50 [1] [µM] | IC50 [2] [µM] | IC50 [3] [µM] | selectivity ratio [4] | inhibition [5] [%] | inhibition [6] [%]
Cc1cc(Nc2ccc(S(=O)(=O)Nc3ccc(Cl)cc3)cc2)n2ncnc2n1 | > 50 | 3 | 92 | > 31 | 0 | 
Cc1cc(Nc2ccc(S(=O)(=O)Nc3ccc(C(F)(F)F)cc3)cc2)n2nc(C)cc2n1 | > 50 | 8 | 42 | 5.25 | 0 | 25
O=S(=O)(Nc1ccccc1)c1ccc(Nc2ccnc3cc(Cl)ccc23)cc1 |  | 2 | 92 | > 46 |  | 
COc1ccc(NS(=O)(=O)c2ccc(Nc3cc(C)nc4nc(C(F)(F)F)nn34)cc2)cc1 | 0.21 | 0.8 | 93 | > 114 | 0 | 
COc1ccc(NS(=O)(=O)c2ccc(Nc3cc(C)nc4nc(C)nn34)cc2)cc1 | 1.3 | 4 | 170 | 42.5 | 0 | 
Cc1ccc(NS(=O)(=O)c2ccc(Nc3cc(C)nc4nc(C(F)(F)F)nn34)cc2)cc1 | 0.8 | 0.032 | 54 | 1690 | 0 | 
COc1ccc(NS(=O)(=O)c2ccc(Nc3ccnc4cc(Cl)ccc34)cc2)cc1 |  | 2.8 | 92 | > 33 |  | 
Cc1cc(Nc2ccc(S(=O)(=O)Nc3ccc(C(F)(F)F)cc3)cc2)n2ncnc2n1 | > 50 | 0.15 | > 100 | > 667 | 0 | 
Cc1cc(Nc2ccc(S(=O)(=O)Nc3ccccc3)cc2)n2nc(C(F)(F)F)nc2n1 | > 50 | 1.3 | 92 | > 70 | 0 | < 80
Cc1cc(Nc2ccc(S(=O)(=O)Nc3ccc(Cl)cc3)cc2)n2nc(C)cc2n1 | > 50 | > 10 |  |  | 0 | 25
COc1ccc(NS(=O)(=O)c2ccc(Nc3cc(C)nc4ncnn34)cc2)cc1 | > 50 | 4 | 46 | > 13 | 0 | 
Cc1cc(Nc2ccc(S(=O)(=O)Nc3ccccc3)cc2)n2nc(C)cc2n1 | > 50 | 2.8 | 27 | 9.6 | 0 | 25
Cc1cc(Nc2ccc(S(=O)(=O)Nc3ccc(C(F)(F)F)cc3)cc2)n2nc(C)nc2n1 | 0.6 | 0.39 | 125 | 321 | 0 | 
C[C@H]1[C@H](OC(=O)CCC(=O)O)O[C@@H]2O[C@@]3(C)CC[C@H]4[C@H](C)CC[C@@H]1[C@@]24OO3 [ARTESUNATE] |  | 0.009 | 267 | 29700 |  | 
CCN(CC)CCCC(C)Nc1ccnc2cc(Cl)ccc12 (stereo not drawn) [CHLOROQUINE] |  |  | 384 |  |  | 
Cc1cc(Nc2ccc(S(=O)(=O)Nc3ccc(F)cc3)cc2)n2nc(C)cc2n1 | > 50 | > 10 |  |  | 0 | 25
O=S(=O)(Nc1ccc2ccccc2c1)c1ccc(Nc2ccnc3cc(Cl)ccc23)cc1 |  | 0.89 | 13 | 15.1 |  | 
COc1ccc(NS(=O)(=O)c2ccc(Nc3cc(C)nc4cc(C)nn34)cc2)cc1 | > 50 | > 10 |  |  | 0 | 25
Cc1cc(Nc2ccc(S(=O)(=O)Nc3ccc(F)cc3)cc2)n2ncnc2n1 | 0.3 | 2 | 367 | > 187 | 0 | 

SMILES | IC50 [1] [µM] | IC50 [2] [µM] | IC50 [3] [µM] | selectivity ratio [4] | inhibition [5] [%] | inhibition [6] [%]
Cc1cc(Nc2ccc(S(=O)(=O)Nc3ccc4ccccc4c3)cc2)n2ncnc2n1 | 0.3 | 0.23 | 56 | 243 | 0 | 
Cc1cc(Nc2ccc(S(=O)(=O)Nc3ccc(Cl)cc3)cc2)n2nc(C)nc2n1 | 0.6 | 0.8 | > 50 | > 62.5 | 0 | 
Cc1cc(Nc2ccc(S(=O)(=O)Nc3ccc4ccccc4c3)cc2)n2nc(C)nc2n1 | 0.4 | 0.64 | 56 | 87.4 | 0 | 
Cc1cc(Nc2ccc(S(=O)(=O)Nc3ccc4ccccc4c3)cc2)n2nc(C)cc2n1 | > 50 | > 10 |  |  | 0 | 25
Cc1cc(Nc2ccc(S(=O)(=O)Nc3ccc(C(F)(F)F)cc3)cc2)n2nc(C(F)(F)F)nc2n1 | > 50 | 0.03 | 90 | 3000 | 0 | 
Cc1cc(Nc2ccc(S(=O)(=O)Nc3ccc(Cl)cc3)cc2)n2nc(C(F)(F)F)nc2n1 | 0.08 | 0.4 | 47 | > 123 | 0 | 
Cc1ccc(NS(=O)(=O)c2ccc(Nc3ccnc4cc(Cl)ccc34)cc2)cc1 |  | 0.97 | 92 | > 95 |  | 
Cc1cc(Nc2ccc(S(=O)(=O)Nc3ccc4ccccc4c3)cc2)n2nc(C(F)(F)F)nc2n1 | 0.22 | 0.05 | > 100 | > 2000 | 0 | 
O=S(=O)(Nc1ccc(C(F)(F)F)cc1)c1ccc(Nc2ccnc3cc(Cl)ccc23)cc1 |  | 2.1 | 23 | 11 |  | 
Cc1ccc(NS(=O)(=O)c2ccc(Nc3cc(C)nc4cc(C)nn34)cc2)cc1 | > 50 | > 10 |  |  | 0 | 25
O=S(=O)(Nc1ccc(F)cc1)c1ccc(Nc2ccnc3cc(Cl)ccc23)cc1 |  | 4.6 | 92 | > 21 |  | 
O=S(=O)(Nc1ccc(Cl)cc1)c1ccc(Nc2ccnc3cc(Cl)ccc23)cc1 |  | 1.7 | 93 | > 56 |  | 
Cc1cc(Nc2ccc(S(=O)(=O)Nc3ccccc3)cc2)n2nc(C)nc2n1 | > 50 | 6.9 | 193 | 28 | 0 | 
Cc1ccc(NS(=O)(=O)c2ccc(Nc3cc(C)nc4ncnn34)cc2)cc1 | 0.41 | 0.5 | 367 | > 728 | 0 | 
Cc1cc(Nc2ccc(S(=O)(=O)Nc3ccccc3)cc2)n2ncnc2n1 | 0.8 | 9.1 | 365 | > 40 | 0 | 
Cc1cc(Nc2ccc(S(=O)(=O)Nc3ccc(F)cc3)cc2)n2nc(C)nc2n1 | 1 | 2.7 | 150 | 55.6 | 0 | 
Cc1ccc(NS(=O)(=O)c2ccc(Nc3cc(C)nc4nc(C)nn34)cc2)cc1 | 0.3 | 0.91 | 110 | 121 | 0 | 
Cc1cc(Nc2ccc(S(=O)(=O)Nc3ccc(F)cc3)cc2)n2nc(C(F)(F)F)nc2n1 | 0.5 | 0.086 | 101 | 1170 | 0 | 
